Bioassay records from PubChem.
In the library only some 2.6% were active in any assay of this set; here they are far more common.
T cell HTS = modulates CD8 T cell binding to vesicles | 2C CD8+ T cell-vesicle binding, flow cytometry; active compounds read low | response (vesicle binding), % at 7 µM | 330,000 compounds, 0.068% hits | AID 2052;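 active means response, share of CD8 T cells binding vesicles, and their 90th percentile fluorescence all below set limits, cut at about 80% in these data, passing the limit was not always enough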;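 further: values below 100% mean blocked vesicle binding to the CD8+ T cells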
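Material: 2C TCR transgenic mouse naive CD8+ T cells, MACS-purified. Also added: QL9-charged Drosophila Ld/ICAM-1/B7-1 vesicles. Timing: binding 1.5 h at 37 °C. Measured by: high-throughput flow cytometry with anti-B7-1 and anti-CD8 staining. Read-out: percent CD8+ FL2 mean versus row control. Controls: Unloaded micro-vesicles (low), QL9 vesicles with 0.7% DMSO (high).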
MC4R antagonist = antagonists of human melanocortin 4 receptor (MC4R) | MC4R-expressing cells, MTII-stimulated cAMP, LANCE TR-FRET | inhibition, % at 6.5 µM | 360,000 compounds, 0.48% hits | AID 540295;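 active means inhibition above its plate's cutoff, the mean of tested wells on that plate plus 3 SD, cut at about 29% in these data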;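 further: 0% = Melanotan II alone and 100% = Melanotan II plus saturating MCL0020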
Target sequence (P32245 whole entry, looked up): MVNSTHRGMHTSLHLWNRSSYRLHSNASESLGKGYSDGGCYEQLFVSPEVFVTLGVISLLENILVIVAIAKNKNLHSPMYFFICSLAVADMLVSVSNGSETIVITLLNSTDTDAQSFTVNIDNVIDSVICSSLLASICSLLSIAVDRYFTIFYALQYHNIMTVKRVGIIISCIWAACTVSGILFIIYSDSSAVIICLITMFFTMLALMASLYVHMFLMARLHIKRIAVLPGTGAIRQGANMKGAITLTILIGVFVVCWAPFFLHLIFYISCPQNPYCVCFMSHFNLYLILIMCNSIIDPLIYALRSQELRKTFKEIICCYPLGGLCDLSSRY
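Test system: U2OS cells stably expressing human melanocortin 4 receptor (MC4R); also added: Melanotan II challenge; compound: 6.5 µM single dose; timing: 30-min compound preincubation, 1-h Melanotan II challenge, 1-h detection, room temperature; signal: Eu-cAMP/anti-cAMP TR-FRET, emission 671 nm; repeats: one well per compound, no replicates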
EP2 modulator = modulates human prostaglandin E2 receptor EP2 signaling; P43116; EP2-expressing cells, cAMP HTRF FRET, PGE2 co-stimulation; induction, % at 25 µM; 260,000 compounds, 0.83% hits; AID 940;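 active means compounds whose cAMP rise, as percent of the full-agonist control response, exceeds 60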;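 further: rat C6 glioma line stably carrying human EP2 under a CMV promoter; the protocol text gives 20 µM as final concentration; 100% = response of wells given 1 µM PGE2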
Target sequence (P43116 whole entry, looked up): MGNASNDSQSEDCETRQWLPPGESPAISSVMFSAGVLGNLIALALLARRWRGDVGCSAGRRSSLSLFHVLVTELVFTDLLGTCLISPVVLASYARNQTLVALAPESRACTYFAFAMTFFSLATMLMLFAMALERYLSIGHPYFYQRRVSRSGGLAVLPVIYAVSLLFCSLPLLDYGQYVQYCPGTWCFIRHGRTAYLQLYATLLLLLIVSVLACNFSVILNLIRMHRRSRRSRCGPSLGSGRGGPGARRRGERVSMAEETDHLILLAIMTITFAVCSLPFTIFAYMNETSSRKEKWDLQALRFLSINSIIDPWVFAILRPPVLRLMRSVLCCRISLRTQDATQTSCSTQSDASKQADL
Granule exo inh = blocks lytic granule exocytosis. TALL-104 LAMP-1 surface exposure, flow cytometry; cells stimulated with thapsigargin and PMA. inhibition, % at 10 µM. 360,000 compounds, 0.66% hits;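 active means inhibition above about 55%, limit read from the data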
MC4R ag barr = activates human MC4R beta-arrestin recruitment; U2OS MC4R beta-arrestin complementation, luminescence; percent of melanotan II response, DMSO zero; P32245; activation, % at 8.9 µM; 360,000 compounds, 0.98% hits;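 active means activation above a per-plate cutoff, the mean activation of sample wells on that plate plus 3 SD, cut at about 8% in these data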
EP2 antag = blocks the human prostaglandin E2 receptor EP2; P43116; C6 glioma cells expressing human EP2, cAMP TR-FRET; cells stimulated with saturating PGE2; inhibition, % at 25 µM; 260,000 compounds, 0.52% hits; AID 1422;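 active means percent inhibition above 40 after rounding to a whole number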;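 further: rat C6 glioma host cells with rolipram phosphodiesterase inhibitor present; the protocol text gives 20 µM as final concentration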
EP2 confirm = EP2 receptor cAMP induction, counter-screens negative; 1,300 compounds, 47% hits; AID 1080; shares compounds with EP2 modulator; C6 glioma EP2 cells, cAMP HTRF induction; plus low (about EC15) PGE2 agonist; calls only at 20 µM (by protocol);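 active means cAMP induction above 50% in the main assay while under 30% in all four parallel counter assays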;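 further: rat C6 glioma cells stably expressing human EP2 receptor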
The depositor's hits bear a star; i = inactive; · = no result given; + = active, no number.

SMILES	T cell HTS	MC4R antagonist	EP2 modulator	Granule exo inh	MC4R ag barr	EP2 antag	EP2 confirm
CCOc1cc(S(=O)(=O)Nc2ccccn2)ccc1F	264.5	3.0	-15.6	-3.0	-3.0	20.3	·
CCOC(=O)c1c(-c2cccs2)csc1NC(=O)CN1CCOCC1	196.1	11.4	69.0*	-3.6	0.6	11.3	i
COc1ccccc1/C=N/N(C(C)=O)c1nc(-c2ccc(F)cc2)cs1	255.4	12.4	73.2*	-3.6	-0.4	3.2	i
C=CCOc1ccccc1CNc1ccccc1C	345.7	14.0	80.9*	-6.5	-0.2	6.9	+
COc1cccc2cc(/C(=N/O)c3ccccc3)oc12	466.2	-3.8	67.9*	1.7	-2.8	5.3	+
Cc1cccc(N2CC(C(=O)Nc3ccc(S(=O)(=O)NCC4CCCO4)cc3)CC2=O)c1C (configuration not stated)	278.1	2.8	·	-11.4	-0.2	·	·
Cc1oc(-c2ccccc2)cc1C(=O)Nc1cccc(/C=C\C(=O)O)c1	253.0	10.4	81.6*	0.9	1.6	10.4	+
O=C(Nc1ccccc1Oc1ccccc1)c1ccccc1F	303.1	6.1	68.1*	0.5	1.9	5.2	i
O=C(N/N=C1\CCSc2ccc(F)cc21)c1cccnc1	458.2	6.1	-2.1	-1.3	-3.7	10.6	·
COc1ccc(C2CC(c3cccs3)=NN2C(=O)c2ccc(Br)o2)cc1 (configuration not stated)	218.7	17.1	51.3	0.5	0.3	8.9	i
O=C(CSc1nnc(-c2cc3ccccc3cc2O)n1Cc1ccco1)c1ccc(F)cc1	i	3.7	50.2	0.0	-1.1	2.9	i
O=C(CCN1CCC2CCC(C2)C1)c1ccc(F)cc1 (configuration not stated)	·	10.8	·	-3.5	0.4	·	·
CN1CCCN(C(=O)Cc2c(Cl)cccc2Cl)c2nc3ccccc3nc21	177.6	3.7	69.5*	1.1	-0.1	8.5	+
CC1CCCCN1S(=O)(=O)c1coc(C(N)=O)c1 (configuration not stated)	256.9	12.0	8.9	-1.9	-1.3	1.9	·
CCCSc1ccc([C@@H]2[C@@H]3C(=O)N(C)C(=O)[C@@H]3[C@]3(C(=O)OC)CCCCN23)cc1OC	684.1	5.9	·	-5.0	-1.8	·	·
Clc1ccc(-c2nc3ccccn3c2CN2CCCCC2)cc1	78.0	5.2	65.7*	-14.0	2.2	-0.5	i
COc1cc(CNC(=O)C2CCCC2)cc(OC)c1OC	286.3	-0.6	·	-10.5	-0.5	·	·
Cc1cc(C(=O)NNC(=O)c2cccc(N(C)C)c2)c(C)o1	337.9	4.9	·	-0.6	-3.0	·	·
N#Cc1ccc(COc2cccnc2[N+](=O)[O-])cc1	274.3	-3.3	·	1.0	-2.0	·	·
c1ccc(-c2ccccc2OCCCN2CCCCC2)cc1	277.5	5.9	15.4	-6.2	2.5	18.0	·
CCc1ccc(Nc2oc(C)cc(=O)c2C(C)=O)cc1	132.5	2.6	68.1*	-0.1	0.1	23.6	i
CCC(C)(C)n1nnnc1C(c1ccncc1)N1CCC(Cc2ccccc2)CC1 (configuration not stated)	696.7	0.8	79.0*	29.7	2.8	2.7	i
N#CCSc1nc2sc3c(c2c(=O)n1C1CCCCC1)CCCC3	705.5	9.9	72.6*	1.1	-2.1	16.0	+
Oc1ccc(Cl)cc1CNC1CCCCC1	·	-1.6	·	-1.6	-1.0	·	·
Cc1noc2ncnc(Sc3c(Cl)cccc3Cl)c12	328.6	3.2	66.1*	4.4	0.5	22.9	i
SMILES	T cell HTS	MC4R antagonist	EP2 modulator	Granule exo inh	MC4R ag barr	EP2 antag	EP2 confirm
COCCNC(=O)C(c1ccc(F)cc1)N(CC1CCCO1)C(=O)CCC(=O)Nc1ccccn1 (configuration not stated)	·	2.2	72.1*	-1.2	-1.7	10.4	i
CC(Cc1ccccc1)NC(=O)C1(c2ccccc2)CCOCC1 (configuration not stated)	281.5	-1.3	69.2*	3.9	-1.8	11.0	i
Cc1ccccc1NC(=S)N(Cc1ccco1)C(C)c1cccs1 (configuration not stated)	382.3	3.5	50.5	-1.3	-1.8	4.9	i
COc1cc(/C=N/NC(=O)C(=O)N2CCCCCC2)ccc1O	453.8	1.6	·	-1.5	-4.5	·	·
CC1(C)C=Cc2c(c3c(c4c(=O)c(-c5ccc(O)cc5)coc24)OC(C)(C)CC3)O1	404.4	14.6	59.5	2.9	0.5	13.2	i
CCN(Cc1cc(Cl)cc(C)c1O)Cc1c(O)ccc2ccccc12	·	·	54.1	·	·	37.8	i
CC(=O)c1cccc(NC(=O)c2cccc(S(=O)(=O)N3CCOCC3)c2)c1	146.6	11.3	·	-8.0	-0.6	·	·
CCCCCCn1c(CN2CCN(CCO)CC2)nc2c1c(=O)n(C)c(=O)n2C	565.7	15.3	23.4	2.4	-0.6	9.1	·
CC(C)CNC(=O)NC(=O)COC(=O)c1cc([N+](=O)[O-])ccc1NCc1ccccc1Cl	408.4	·	10.5	·	·	5.8	·
CCCSc1ccc(-c2nn(-c3ccccc3)cc2/C=C(/C#N)C(=O)NCCCOC)cc1	514.8	-5.2	-5.7	2.1	2.6	7.7	·
CN(Cc1cc(Br)cc(Br)c1O)Cc1c(O)ccc2ccccc12	·	·	62.2*	·	·	35.1	i
O=C(NNc1ccccc1Br)C(O)(c1cccc(C(F)(F)F)c1)c1cccc(C(F)(F)F)c1	259.8	14.2	15.8	16.8	-0.4	16.7	·
Cc1ccccc1CN1C2=NCCN2c2ccccc21	323.0	-10.9	4.2	-2.8	-0.7	16.4	·
Cc1ccccc1Cn1c(Cc2ccccc2)nc2ccccc21	454.8	4.7	71.1*	-0.6	1.0	7.4	+
CC12CCCC(O)(C1)C1CC(C)(C)C1CC2 (configuration not stated)	·	·	50.7	·	·	9.5	i
Cc1cc(C)n(CCOc2ccc(Cl)cc2Cl)n1	705.3	1.4	73.3*	-8.6	0.0	5.0	+
O=C(NCc1cccc(CNC(=O)c2ccco2)c1)c1ccco1	88.6	2.1	14.3	0.9	-2.3	5.5	·
O=C(Nc1cc2nn(-c3ccccc3)nc2cc1Cl)c1cccnc1	·	·	-51.0	·	·	7.6	·
